Experiments:
[1] = Cytotoxicity against human P3HR1 cells assessed as cell viability after 2 days by trypan blue staining-based light microscopy; parameters: species or system P3HR-1
[2] = Selectivity index, ratio of CC50 for human P3HR1 cells to EC50 for EBV infected in human P3HR1 cells; parameters: species or system P3HR-1
In short: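 CC50: P3HR-1 cells treated or untreated with compounds, viability counted by Trypan blue exclusion under light microscope 2 days post-treatment, relative to nondrug-treated controls, CC50 from dose-response curves. EC50: TPA (20 ng/mL)/sodium butyrate (0.3 mM)-induced P3HR-1 cells, compounds added 3 h later, EBV EBNA1 DNA quantified by real-time PCR at 48 h. Ratio CC50/EC50.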

Human gammaherpesvirus 4 = experiment: Antiviral activity against EBV infected in human P3HR1 cells assessed as inhibition of lytic viral DNA replication after 48 hrs by RT-PCR analysis; assay type: functional, organism-based; details: human gammaherpesvirus 4, P3HR-1, 48 h
In short: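 P3HR-1 Burkitt lymphoma cells latently carrying EBV, grown in RPMI 1640 with 10% FBS, induced to lytic replication with TPA 20 ng/mL plus sodium butyrate 0.3 mM. Compounds added 3 h later across a concentration range. At 48 h post-induction, total cellular DNA purified, EBV genome copies quantified by SYBR green real-time PCR for EBNA1. Noninduced background subtracted, normalised to untreated induced cells, EC50 from dose-response curve.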

| Structure (SMILES) | CC50 at 48 h [1] [µM] | Ratio CC50/EC50 [2] | EC50 (Human gammaherpesvirus 4) [µM] |
| --- | --- | --- | --- |
| C/C=C/c1cc(OC)c(O[C@@H](C)[C@@H](O)c2cc(OC)c(OC)c(OC)c2)c(OC)c1 | 77.3 | 3.2 | 24 |
| COc1ccc([C@H]2O[C@@H](c3ccc(OC)c(OC)c3)[C@@H](C)[C@H]2C)cc1OC | 59.8 | 1.2 | 49.9 |
| C=CCc1cc(OC)c(O[C@H](C)[C@H](OC(C)=O)c2cc(OC)c(OC)c(OC)c2)c(OC)c1 | 85 | 4 | 21.5 |
| C=CCc1cc(OC)c(O[C@H](C)[C@H](O)c2cc(OC)c3c(c2)OCO3)c(OC)c1 | 50.6 | 4 | 12.8 |
| C/C=C/c1cc(OC)c(O[C@H](C)[C@H](OC(C)=O)c2cc(OC)c(OC)c(OC)c2)c(OC)c1 | 76.8 | 3 | 25.4 |
| C=CCc1cc(OC)c(O[C@H](C)C(=O)c2cc(OC)c(OC)c(OC)c2)c(OC)c1 | > 200 | >9.1 | 21.9 |
| C/C=C/c1ccc(O[C@H](C)[C@H](O)c2ccc(O)c(OC)c2)c(OC)c1 | 61.3 | 2.6 | 23.8 |
| COc1ccc([C@H]2O[C@@H](c3cc(OC)c(O)c(OC)c3)[C@H](C)[C@@H]2C)cc1OC | 100 | 8.6 | 11.6 |
| COc1ccc([C@H]2O[C@@H](c3cc(OC)c(OC)c(OC)c3)[C@H](C)[C@@H]2C)cc1OC | 172 | 2.5 | 67.9 |
| COc1cc([C@H]2O[C@@H](c3cc(OC)c4c(c3)OCO4)[C@H](C)[C@@H]2C)cc(OC)c1OC | 55 | 2 | 27.3 |
| COc1cc([C@H]2O[C@@H](c3cc(OC)c(OC)c(OC)c3)[C@H](C)[C@@H]2C)cc(OC)c1O | 65.8 | 2.2 | 29.5 |
| COc1cc([C@H]2O[C@@H](c3ccc(OC)c(OC)c3)[C@@H](C)[C@H]2C)ccc1O | 62.3 | 2.3 | 26.9 |
| COc1cc([C@@H](O)[C@@H](C)Oc2ccc([C@@H]3O[C@H](c4ccc(O)c(OC)c4)[C@H](C)[C@H]3C)cc2OC)ccc1O | 23.2 | 3.3 | 6.95 |
| COc1cc([C@H]2O[C@@H](c3cc(OC)c(OC)c(OC)c3)[C@H](C)[C@@H]2C)cc(O)c1OC | 32 | 1.9 | 16.7 |
| COc1ccc([C@@H](O)[C@@H](C)Oc2ccc([C@H]3O[C@H](c4ccc(OC)c(OC)c4)[C@H](C)[C@H]3C)cc2OC)cc1OC | 110 | 65 | 1.7 |
| COc1ccc([C@@H](O)[C@@H](C)Oc2ccc(C(=O)[C@H](C)[C@H](C)C(=O)c3ccc(O[C@H](C)[C@H](O)c4ccc5c(c4)OCO5)c(OC)c3)cc2OC)cc1OC | > 200 | >12.4 | 16.2 |
| COc1cc([C@@H](O)[C@@H](C)Oc2ccc([C@H]3O[C@H](c4ccc(O[C@H](C)[C@H](O)c5ccc(OC)c(OC)c5)c(OC)c4)[C@H](C)[C@H]3C)cc2OC)ccc1O | 69.5 | 9.2 | 7.55 |
| COc1ccc([C@@H](O)[C@@H](C)Oc2ccc([C@H]3O[C@H](c4ccc(O[C@H](C)[C@H](O)c5ccc6c(c5)OCO6)c(OC)c4)[C@H](C)[C@H]3C)cc2OC)cc1O | 26.5 | – | 2.69 |
| COc1cc(C(=O)[C@@H](C)Oc2c(OC)cc(/C=C/CO)cc2OC)cc(OC)c1OC | > 200 | >2.5 | 80.1 |
| C=CCc1cc(OC)c(O[C@H](COC(C)=O)[C@H](O)c2cc(OC)c(OC)c(OC)c2)c(OC)c1 | 194 | 3.7 | 53.3 |
| COc1cc([C@@H](OC(C)=O)[C@@H](C)Oc2c(OC)cc(/C=C/CO)cc2OC)cc(OC)c1OC | > 200 | >4.2 | 44.3 |
| C/C=C/c1cc(OC)c(O[C@H](C)[C@H](O)c2cc(OC)c3c(c2)OCO3)c(OC)c1 | 90.3 | 4.2 | 21.7 |
| COc1ccc([C@@H](O)[C@@H](C)Oc2ccc([C@H]3O[C@@]4(c5ccc(O[C@H](C)[C@H](O)c6ccc(OC)c(OC)c6)c(OC)c5)O[C@@]4(C)[C@H]3C)cc2OC)cc1OC (relative stereo) | 64.8 | 4.4 | 14.5 |
| COc1cc([C@@H](O)[C@@H](C)Oc2ccc([C@H]3O[C@H](c4ccc(O[C@H](C)[C@H](O)c5ccc6c(c5)OCO6)c(OC)c4)[C@H](C)[C@H]3C)cc2OC)ccc1O [4-O-DEMETHYLMANASSANTIN B] | 70.8 | 20.2 | 3.52 |
| COc1cc([C@H]2O[C@@H](c3cc(OC)c(OC)c(OC)c3)[C@H](C)[C@H]2C)cc(OC)c1OC [EPIGRANDISIN] | > 200 | >8 | 25 |
| COc1ccc([C@@H](O)[C@@H](C)Oc2ccc([C@H]3O[C@H](c4ccc(O[C@H](C)[C@H](O)c5ccc6c(c5)OCO6)c(OC)c4)[C@H](C)[C@H]3C)cc2OC)cc1OC [MANASSANTIN B] | > 200 | >116.4 | 1.72 |
| COc1ccc([C@H](O)[C@@H](C)Oc2ccc([C@H]3O[C@H](c4ccc5c(c4)OCO5)[C@H](C)[C@H]3C)cc2OC)cc1OC [SAUCERNEOL D] | 45 | 41.1 | 1.09 |
